Results on 2 molecules are retold here after ChEMBL document CHEMBL1123747, “N-methyl derivatives of the 5-HT2 agonist 1-(4-bromo-2,5-dimethoxyphenyl)-2-aminopropane” (J Med Chem, 1987).

Where only a bound is given, the exact number is not on record here.

The species named for test [1] is Rattus norvegicus. The test can be described thus: The number of responses made on the (R)(-)-DOB appropriate level, generation studies was calculated at dose 0.01 mg / kg. It counts as functional. Put shortly:
(§1)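 Male Sprague-Dawley rats (n = 6) were trained on a two-lever operant task for sweetened-milk reward to discriminate 0.2 mg/kg (R)-(-)-DOB-HCl ip from 1.0 mL/kg 0.9% saline, with a VI 15-s schedule and 15-min sessions. Test doses were given ip 15 min before a 2.5-min extinction session, in random order, to groups of 3-6 rats. Read-out was % drug-lever responses; fewer than five total responses counted as disrupted.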

For test [2], the species on record is Rattus norvegicus. Kind of test: The number of responses made on the (R)(-)-DOB appropriate level, generation studies was calculated at dose 0.03 mg / kg. It counts as functional. In short, it runs like this: as §1
Test [3] is filed under the species Rattus norvegicus. Kind of test: The number of responses made on the (R)(-)-DOB appropriate level, generation studies was calculated at dose 0.05 mg / kg. In kind it is functional. Put shortly:
as §1

Test [4] is filed under the species Rattus norvegicus. The test can be described thus: The number of responses made on the (R)(-)-DOB appropriate level, generation studies was calculated at dose 0.10 mg / kg. In kind it is functional. Particulars: dose 0.1 mg / kg. In short, it runs like this: as §1
The species entered for test [5] is Rattus norvegicus. The test can be described thus: The number of responses made on the (R)(-)-DOB appropriate level, generation studies was calculated at dose 0.20 mg / kg. The conditions noted are these: dose 0.2 mg / kg. It counts as functional. In short, it runs like this: as §1
The species entered for test [6] is Rattus norvegicus. The test can be described thus: The number of animals responding per number of animals receiving the drug(4/4)in the stimulus-generation studies was calculated at dose 0.10 mg / kg. In kind it is functional. The conditions noted are these: dose 0.1 mg / kg. In short, it runs like this:
as §1

The species named for test [7] is Rattus norvegicus. The test can be described thus: The number of animals responding per number of animals receiving the drug(5/5) in the stimulus-generation studies was calculated at dose 0.03 mg / kg. It counts as functional. Put shortly:
as §1

The species entered for test [8] is Rattus norvegicus. Kind of test: The number of animals responding per number of animals receiving the drug(4/4) in the stimulus-generation studies was calculated at dose 0.01 mg / kg. In kind it is functional. In short, it runs like this:
(§2)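 Male Sprague-Dawley rats were trained to discriminate 0.2 mg/kg ip training drug from saline (two levers, VI 15-s, milk reward). Test doses were given ip 15 min pre-session in random order to groups of 3–6. In the 2.5-min extinction session, rats making fewer than five total responses were counted as disrupted. N is animals responding over animals dosed.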

The species named for test [9] is Rattus norvegicus. Kind of test: The number of animals responding per number of animals receiving the drug (4/4)in the stimulus-generation studies was calculated at dose 0.20 mg / kg. The conditions noted are these: dose 0.2 mg / kg. In kind it is functional. Put shortly: as §2
The species entered for test [10] is Rattus norvegicus. The test can be described thus: The number of animals responding per number of animals receiving the drug (5/5)in the stimulus-generation studies was calculated at dose 0.05 mg / kg. In kind it is functional. In short, it runs like this: as §2
The species entered for test [11] is Rattus norvegicus. The test can be described thus: The mean responses per minute during the 2.5 min extinction session in the stimulus-generation studies was calculated at dose 0.01 mg / kg. In kind it is functional. Put shortly:
(§3)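 Rats were trained on a two-lever drug-versus-saline discrimination (0.2 mg/kg ip training dose, VI 15-s, food reward). Challenge doses were given ip 15 min before a 2.5-min extinction test, in random order, to groups of 3–6 rats, with at least three training sessions between tests. Response rate is responses per minute over the extinction session.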

The species named for test [12] is Rattus norvegicus. Kind of test: The mean responses per minute during the 2.5 min extinction session in the stimulus-generation studies was calculated at dose 0.03 mg / kg. It counts as functional. In short, it runs like this:
as §3

Test [13] is filed under the species Rattus norvegicus. The test can be described thus: The mean responses per minute during the 2.5 min extinction session in the stimulus-generation studies was calculated at dose 0.05 mg / kg. It counts as functional. In short, it runs like this:
as §3

The species entered for test [14] is Rattus norvegicus. The test can be described thus: The mean responses per minute during the 2.5 min extinction session in the stimulus-generation studies was calculated at dose 0.10 mg / kg. It counts as functional. Particulars: dose 0.1 mg / kg. Put shortly: as §3
Test [15] is filed under the species Rattus norvegicus. Kind of test: The mean responses per minute during the 2.5 min extinction session in the stimulus-generation studies was calculated at dose 0.20 mg / kg. It counts as functional. The conditions noted are these: dose 0.2 mg / kg. Put shortly: as §3
The species named for test [16] is Rattus norvegicus. Kind of test: 1 The compound was tested for effective dose ( ED 50) against stimulus generation with rats trained to discriminate (R) (-)-DOB from saline. It counts as functional. Put shortly: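 Male Sprague-Dawley rats (n = 6) on a two-lever operant task for sweetened milk, VI 15-s schedule. Trained to discriminate 0.2 mg/kg ip training drug from 1.0 mL/kg 0.9% saline, 15 min pre-session. Test doses were given ip in random order to groups of 3–6, with 15-min pretreatment and a 2.5-min extinction session. ED50 was calculated from dose-response data.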

Test [17] concerns the target T1, Serotonin 2 (5-HT2) receptor (Rattus norvegicus, UniProt P30994+P08909+P14842). The test can be described thus: Affinity towards [3H]- DOB -labeled 5-hydroxytryptamine 2 receptor sites in rat cortical homogenates.
Test [18] concerns the target T1, Serotonin 2 (5-HT2) receptor. The test can be described thus: Affinity towards [3H]- ketanserin-labeled 5-hydroxytryptamine 2 receptor sites in rat cortical homogenates. Put shortly: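 Label was 0.4 nM [3H]ketanserin, with 11 competitor concentrations run in triplicate and nonspecific binding defined by 1 μM cinanserin. Bound ligand was filtered onto glass fibre and counted by scintillation. IC50 came from nonlinear regression; Ki = IC50/(1+[D]/KD).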

Test [19] is filed under the species Rattus norvegicus. Kind of test: The number of responses made on the (R)(-)-DOB appropriate level, generation studies was calculated at dose 2.0 mg / kg. In kind it is functional. In short, it runs like this:
as §1

For test [20], the species on record is Rattus norvegicus. Kind of test: The number of responses made on the (R)(-)-DOB appropriate level, generation studies was calculated at dose 2.2 mg / kg. It counts as functional. In short, it runs like this: as §1
The species entered for test [21] is Rattus norvegicus. Kind of test: The number of responses made on the (R)(-)-DOB appropriate level, generation studies was calculated at dose 0.7 mg / kg. It counts as functional. Put shortly: as §1
For test [22], the species on record is Rattus norvegicus. The test can be described thus: The number of responses made on the (R)(-)-DOB appropriate level, generation studies was calculated at dose 1.2 mg / kg. It counts as functional. In short, it runs like this:
as §1

For test [23], the species on record is Rattus norvegicus. Kind of test: The number of animals responding per number of animals receiving the drug(3/4) in the stimulus-generation studies, was calculated at dose 2.2 mg / kg. In kind it is functional. Put shortly:
as §2

The species named for test [24] is Rattus norvegicus. The test can be described thus: The number of animals responding per number of animals receiving the drug (3/3)in the stimulus-generation studies, was calculated at dose 1.2 mg / kg. It counts as functional. In short, it runs like this:
as §2

For test [25], the species on record is Rattus norvegicus. The test can be described thus: The number of animals responding per number of animals receiving the drug (4/4)in the stimulus-generation studies, was calculated at dose 2.0 mg / kg. It counts as functional. Put shortly:
as §2

Test [26] is filed under the species Rattus norvegicus. Kind of test: The number of animals responding per number of animals receiving the drug (4/4)in the stimulus-generation studies, was calculated at dose 0.7 mg / kg. It counts as functional. In short, it runs like this:
as §2

For test [27], the species on record is Rattus norvegicus. Kind of test: The mean responses per minute during the 2.5 min extinction session in the stimulus-generation studies was calculated at dose 2.0 mg / kg. In kind it is functional. In short, it runs like this: as §3
For test [28], the species on record is Rattus norvegicus. The test can be described thus: The mean responses per minute during the 2.5 min extinction session in the stimulus-generation studies was calculated at dose 2.2 mg / kg. In kind it is functional. In short, it runs like this:
as §3

The species named for test [29] is Rattus norvegicus. The test can be described thus: The mean responses per minute during the 2.5 min extinction session in the stimulus-generation studies was calculated at dose 0.7 mg / kg. It counts as functional. Put shortly:
as §3

For test [30], the species on record is Rattus norvegicus. The test can be described thus: The mean responses per minute during the 2.5 min extinction session in the stimulus-generation studies was calculated at dose 1.2 mg / kg. It counts as functional. Put shortly: as §3

What is called ED50 is the dose at which the effect has come halfway, by size or by number of responders. A low value points to greater potency. The term Ki denotes a dissociation constant, usually derived from enzyme kinetics or from competition with a known ligand. Lower therefore signals tighter binding.

Consider `COc1cc(C[C@@H](C)N)c(OC)cc1Br`, for which the Responding in the test listed under Rattus norvegicus [1] is 5%; in the test listed under Rattus norvegicus [2], 21%; in the test filed under Rattus norvegicus [3], 58%; in the test listed under Rattus norvegicus [4] it was 64%; in the test listed under Rattus norvegicus [5], 98%. Further, the “No. of animals responding/animals receiving drug” value in the test listed under Rattus norvegicus [6] is 4; in the test listed under Rattus norvegicus [7], 5; in the test filed under Rattus norvegicus [8], 4; in the test filed under Rattus norvegicus [9] it was 4; in the test filed under Rattus norvegicus [10], 5. The Response rate in the test listed under Rattus norvegicus [11] was 12.5; in the test filed under Rattus norvegicus [12], 11.8; in the test listed under Rattus norvegicus [13], 12; in the test listed under Rattus norvegicus [14] it was 10.8; in the test filed under Rattus norvegicus [15], 12.3. The molecule also registered a 50% effective dose (ED50) in the test filed under Rattus norvegicus [16] of 0.05 mg/kg.
Take `COc1cc(CC(C)[N+](C)(C)C)c(OC)cc1Br.[I-]` (stereo not given): the Ki in [17] was 8.25 µM; in test [18], above 25 µM. In addition, the Responding in the test filed under Rattus norvegicus [19] is recorded as 38%; in the test filed under Rattus norvegicus [20] it was 3%; in the test listed under Rattus norvegicus [21] it was 3%; in the test listed under Rattus norvegicus [22], 9%. Also, the “No. of animals responding/animals receiving drug” value is recorded as 3 in the test filed under Rattus norvegicus [23], 3 in the test filed under Rattus norvegicus [24], 4 in the test filed under Rattus norvegicus [25] and 4 in the test listed under Rattus norvegicus [26]. The Response rate is reported as 7.3 in the test listed under Rattus norvegicus [27], 3.7 in the test filed under Rattus norvegicus [28], 16.2 in the test filed under Rattus norvegicus [29] and 11.9 in the test listed under Rattus norvegicus [30].
